# Measurements published in publication PMC8458982 (The Journal of Biological Chemistry, 2021).
# Legend:
# mTRPC6 mutant ^mK688R = experiment: whole-cell patch-clamp, mTRPC6 mutant K688R; format: cell-based, mouse; settings: ^mK688R (S3 pocket)
# In short: (§1)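 Transiently transfected HEK293 cells expressing mouse or human TRPC6 WT, or sequence-verified mouse point mutants, recorded 24–48 h post-transfection. Conventional whole-cell clamp at −60 mV and 23 °C, gap-free; test compound applied by Y-tube. Pipette: CsCl/HEPES/BAPTA, 400 nM free Ca2+, pH 7.2. Bath: NaCl-based, 2 mM CaCl2, pH 7.4. EC50 from Hill fit of concentration–current data. Mutant screen used current ratios (10/5 μM or 3/1 μM). At least 3 transfection batches.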
# mTRPC6 mutant ^mE671C = molecular target: T1, mTRPC6 mutant ^mE671C (Mus musculus, UniProt Q61143, E671C); experiment: whole-cell patch-clamp, mTRPC6 mutant E671C; format: cell-based
# T1 sequence (Q61143 1-930 E671C): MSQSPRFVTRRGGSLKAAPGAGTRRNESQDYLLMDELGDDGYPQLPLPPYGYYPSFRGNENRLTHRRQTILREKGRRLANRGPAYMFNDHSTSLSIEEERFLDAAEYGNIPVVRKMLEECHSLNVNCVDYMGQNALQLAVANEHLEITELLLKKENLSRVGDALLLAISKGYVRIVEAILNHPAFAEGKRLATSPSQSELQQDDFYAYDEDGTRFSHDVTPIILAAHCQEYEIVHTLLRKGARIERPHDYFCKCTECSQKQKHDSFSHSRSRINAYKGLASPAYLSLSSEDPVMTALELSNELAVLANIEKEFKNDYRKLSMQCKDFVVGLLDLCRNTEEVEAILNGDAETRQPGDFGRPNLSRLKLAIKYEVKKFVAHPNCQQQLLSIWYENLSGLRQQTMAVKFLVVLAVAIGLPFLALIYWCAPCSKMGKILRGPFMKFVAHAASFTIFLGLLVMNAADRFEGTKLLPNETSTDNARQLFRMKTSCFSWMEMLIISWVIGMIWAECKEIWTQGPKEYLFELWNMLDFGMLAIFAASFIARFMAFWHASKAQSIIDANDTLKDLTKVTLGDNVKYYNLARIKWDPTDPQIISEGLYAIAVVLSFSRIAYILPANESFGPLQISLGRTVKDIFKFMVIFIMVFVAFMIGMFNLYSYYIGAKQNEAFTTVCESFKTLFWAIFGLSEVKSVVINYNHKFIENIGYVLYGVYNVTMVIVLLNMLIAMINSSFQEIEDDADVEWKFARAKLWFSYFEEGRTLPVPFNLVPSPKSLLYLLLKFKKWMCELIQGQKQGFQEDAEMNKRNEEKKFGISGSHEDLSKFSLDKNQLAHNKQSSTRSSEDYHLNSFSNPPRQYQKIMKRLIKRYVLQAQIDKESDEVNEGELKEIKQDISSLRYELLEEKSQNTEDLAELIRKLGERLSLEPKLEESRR
# In short: as §1
# mTRPC6 mutant ^mF490W = experiment: whole-cell patch-clamp, mTRPC6 mutant F490W; format: cell-based, mouse; settings: ^mF490W (S1 pocket)
# In short: as §1
# human TRPC6 (hTRPC6-WT) = human TRPC6 (hTRPC6-WT) (Homo sapiens, UniProt Q9Y210); experiment: whole-cell patch-clamp, hTRPC6-WT expressed in HEK293 cells; format: cell-based
# In short: as §1
# hTRPC6 mutant ^hE672C = hTRPC6 mutant ^hE672C (Homo sapiens, UniProt Q9Y210, E672C); experiment: whole-cell patch-clamp, hTRPC6 mutant E672C; format: cell-based
# mTRPC6 mutant ^mR463K = experiment: whole-cell patch-clamp, mTRPC6 mutant R463K; format: cell-based, mouse; settings: ^mR463K (S1 pocket)
# In short: as §1
# hTRPC6 mutant ^hY705W = hTRPC6 mutant ^hY705W (Homo sapiens, UniProt Q9Y210, Y705W); experiment: whole-cell patch-clamp, hTRPC6 mutant Y705W; format: cell-based
# mTRPC6 mutant ^mK697R = mTRPC6 mutant ^mK697R (Mus musculus, UniProt Q61143, K697R); experiment: whole-cell patch-clamp, mTRPC6 mutant K697R; format: cell-based
# In short: as §1
# mTRPC6 mutant ^mF674A = mTRPC6 mutant ^mF674A (Mus musculus, UniProt Q61143, F674A); experiment: whole-cell patch-clamp, mTRPC6 mutant F674A; format: cell-based; settings: saturated agonist
# In short: as §1
# mTRPC6 mutant ^mL684V = mTRPC6 mutant ^mL684V (Mus musculus, UniProt Q61143, L684V); experiment: whole-cell patch-clamp, mTRPC6 mutant L684V; format: cell-based; settings: ^mL684V (S3 pocket)
# In short: as §1
# mTRPC6 mutant ^mS685T = mTRPC6 mutant ^mS685T (Mus musculus, UniProt Q61143, S685T); experiment: whole-cell patch-clamp, mTRPC6 mutant S685T; format: cell-based; settings: ^mS685T (S3 pocket)
# In short: as §1
# mTRPC6 mutant ^mN701Q = mTRPC6 mutant ^mN701Q (Mus musculus, UniProt Q61143, N701Q); experiment: whole-cell patch-clamp, mTRPC6 mutant N701Q; format: cell-based
# In short: as §1
# mTRPC6 mutant ^mN701A = mTRPC6 mutant ^mN701A (Mus musculus, UniProt Q61143, N701A); experiment: whole-cell patch-clamp, mTRPC6 mutant N701A; format: cell-based; settings: saturated agonist
# In short: as §1
# mTRPC6 mutant ^mT487L = experiment: whole-cell patch-clamp, mTRPC6 mutant T487L; format: cell-based, mouse; settings: ^mT487L (S1 pocket)
# In short: as §1
# mTRPC6^W679F = mTRPC6^W679F (Mus musculus, UniProt Q61143, W679F); experiment: single-channel outside-out recording, mTRPC6 W679F; format: cell-based; settings: 100 μM agonist, −60 mV
# In short: (§2)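 Excised outside-out or inside-out patches (macro-patch or single-channel) from transfected HEK293 cells, 24–48 h post-transfection, 23 °C. Polished borosilicate pipettes of 8–12 MΩ; holding potential −60 mV. Same solutions as whole-cell recordings (CsCl-based internal, 400 nM free Ca2+, pH 7.2; NaCl-based external, pH 7.4). Sampled at 50 kHz, 2 kHz filter, low-pass 300 Hz; unitary current and conductance measured.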
# mTRPC6 mutant ^mF640W = mTRPC6 mutant ^mF640W (Mus musculus, UniProt Q61143, F640W); experiment: whole-cell patch-clamp, mTRPC6 mutant F640W; format: cell-based
# In short: as §1
# mTRPC6^N701Q = mTRPC6^N701Q (Mus musculus, UniProt Q61143, N701Q); experiment: single-channel outside-out recording, mTRPC6 N701Q; format: cell-based; settings: 100 μM agonist, −60 mV
# In short: as §2
# hTRPC6 mutant ^hN702Q = hTRPC6 mutant ^hN702Q (Homo sapiens, UniProt Q9Y210, N702Q); experiment: whole-cell patch-clamp, hTRPC6 mutant N702Q; format: cell-based
# hTRPC6 mutant ^hE673D = hTRPC6 mutant ^hE673D (Homo sapiens, UniProt Q9Y210, E673D); experiment: whole-cell patch-clamp, hTRPC6 mutant E673D; format: cell-based
# mTRPC6 mutant ^mV709A = mTRPC6 mutant ^mV709A (Mus musculus, UniProt Q61143, V709A); experiment: whole-cell patch-clamp, mTRPC6 mutant V709A; format: cell-based
# In short: as §1
# Sequence of mTRPC6 mutant ^mK697R (Q61143 whole entry K697R): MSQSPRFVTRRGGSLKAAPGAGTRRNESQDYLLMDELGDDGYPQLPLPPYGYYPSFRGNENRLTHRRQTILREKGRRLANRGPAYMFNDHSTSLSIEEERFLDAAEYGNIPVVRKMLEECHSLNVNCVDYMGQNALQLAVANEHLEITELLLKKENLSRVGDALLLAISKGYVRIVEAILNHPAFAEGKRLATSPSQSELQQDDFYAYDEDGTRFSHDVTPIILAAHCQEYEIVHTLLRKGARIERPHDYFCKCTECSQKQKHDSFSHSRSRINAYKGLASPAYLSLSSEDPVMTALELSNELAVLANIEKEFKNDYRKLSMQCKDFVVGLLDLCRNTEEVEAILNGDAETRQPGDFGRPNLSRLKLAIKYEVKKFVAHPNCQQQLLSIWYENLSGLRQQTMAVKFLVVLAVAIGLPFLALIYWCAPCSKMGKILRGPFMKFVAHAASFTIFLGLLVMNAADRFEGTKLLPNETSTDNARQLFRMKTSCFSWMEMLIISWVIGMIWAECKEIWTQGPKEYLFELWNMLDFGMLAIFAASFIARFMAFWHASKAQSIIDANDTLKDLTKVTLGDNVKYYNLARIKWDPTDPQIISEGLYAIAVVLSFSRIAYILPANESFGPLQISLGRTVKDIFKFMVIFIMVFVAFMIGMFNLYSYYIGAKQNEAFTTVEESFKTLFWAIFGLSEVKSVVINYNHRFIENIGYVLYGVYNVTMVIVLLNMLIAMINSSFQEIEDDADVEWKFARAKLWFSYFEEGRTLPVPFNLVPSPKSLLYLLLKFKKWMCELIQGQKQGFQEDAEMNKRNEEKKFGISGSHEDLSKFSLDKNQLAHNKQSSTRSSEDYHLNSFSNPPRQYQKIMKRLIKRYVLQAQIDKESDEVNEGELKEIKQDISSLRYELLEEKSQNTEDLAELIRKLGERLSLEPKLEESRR
# Sequence of mTRPC6 mutant ^mN701Q (Q61143 whole entry N701Q): as the sequence (Q61143 whole entry K697R) above, with R697K, N701Q counted along it
# Sequence of mTRPC6^W679F (Q61143 whole entry W679F): as the sequence (Q61143 whole entry K697R) above, with W679F, R697K counted along it
# Sequence of hTRPC6 mutant ^hE673D (Q9Y210 whole entry E673D): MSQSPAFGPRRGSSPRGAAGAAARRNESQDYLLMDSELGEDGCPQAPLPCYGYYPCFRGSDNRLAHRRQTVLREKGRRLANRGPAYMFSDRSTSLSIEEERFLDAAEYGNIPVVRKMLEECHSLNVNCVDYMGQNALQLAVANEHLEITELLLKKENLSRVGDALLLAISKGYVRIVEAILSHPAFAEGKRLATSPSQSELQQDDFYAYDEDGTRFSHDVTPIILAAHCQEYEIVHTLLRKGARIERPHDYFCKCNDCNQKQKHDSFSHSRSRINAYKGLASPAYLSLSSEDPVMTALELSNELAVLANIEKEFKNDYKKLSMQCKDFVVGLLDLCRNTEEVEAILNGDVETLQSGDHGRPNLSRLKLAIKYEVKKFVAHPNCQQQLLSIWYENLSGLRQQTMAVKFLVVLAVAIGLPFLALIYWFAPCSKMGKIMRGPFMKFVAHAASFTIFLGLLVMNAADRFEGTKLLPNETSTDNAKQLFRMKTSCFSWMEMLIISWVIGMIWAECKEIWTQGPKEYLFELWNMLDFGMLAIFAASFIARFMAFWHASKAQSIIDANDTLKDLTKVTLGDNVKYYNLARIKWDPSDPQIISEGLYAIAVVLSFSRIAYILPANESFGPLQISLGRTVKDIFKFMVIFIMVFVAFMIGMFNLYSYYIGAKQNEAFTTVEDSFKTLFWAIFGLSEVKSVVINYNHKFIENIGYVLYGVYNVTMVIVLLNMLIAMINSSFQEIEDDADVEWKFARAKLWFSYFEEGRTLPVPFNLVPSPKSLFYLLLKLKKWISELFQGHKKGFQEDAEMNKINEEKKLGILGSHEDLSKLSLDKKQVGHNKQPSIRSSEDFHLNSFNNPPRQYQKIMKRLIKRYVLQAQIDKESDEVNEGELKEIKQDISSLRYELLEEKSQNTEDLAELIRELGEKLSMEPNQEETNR
# Sequence of human TRPC6 (hTRPC6-WT) (Q9Y210 whole entry): as the sequence (Q9Y210 whole entry E673D) above, with D673E counted along it
# Sequence of mTRPC6 mutant ^mV709A (Q61143 whole entry V709A): as the sequence (Q61143 whole entry K697R) above, with R697K, V709A counted along it
# Sequence of mTRPC6 mutant ^mF674A (Q61143 whole entry F674A): as the sequence (Q61143 whole entry K697R) above, with F674A, R697K counted along it
# Sequence of hTRPC6 mutant ^hE672C (Q9Y210 whole entry E672C): as the sequence (Q9Y210 whole entry E673D) above, with E672C, D673E counted along it
# Sequence of mTRPC6 mutant ^mF640W (Q61143 whole entry F640W): as the sequence (Q61143 whole entry K697R) above, with F640W, R697K counted along it
# Sequence of mTRPC6 mutant ^mL684V (Q61143 whole entry L684V): as the sequence (Q61143 whole entry K697R) above, with L684V, R697K counted along it
# Sequence of mTRPC6^N701Q (Q61143 whole entry N701Q): as the sequence (Q61143 whole entry K697R) above, with R697K, N701Q counted along it
# Sequence of hTRPC6 mutant ^hY705W (Q9Y210 whole entry Y705W): as the sequence (Q9Y210 whole entry E673D) above, with D673E, Y705W counted along it
# Sequence of mTRPC6 mutant ^mN701A (Q61143 whole entry N701A): as the sequence (Q61143 whole entry K697R) above, with R697K, N701A counted along it
# Sequence of mTRPC6 mutant ^mS685T (Q61143 whole entry S685T): as the sequence (Q61143 whole entry K697R) above, with S685T, R697K counted along it
# Sequence of hTRPC6 mutant ^hN702Q (Q9Y210 whole entry N702Q): as the sequence (Q9Y210 whole entry E673D) above, with D673E, N702Q counted along it
structure (smiles),measurement,setting,value
"CCOC(=O)N1CCC(c2cc(O)n3nc(C)c(-c4ccc(F)cc4)c3n2)CC1 [M085, Ethyl 4-(3-(4-fluorophenyl)-7-hydroxy-2-methylpyrazolo[1,5-a]pyrimidin-5-yl)piperidine-1-carboxylate]",ratio of M085 activation current I10 μM/I5 μM,mTRPC6 mutant ^mK688R,1.80 ± 0.22
same,EC50,mTRPC6 mutant ^mE671C,23.3 ± 6.86 µM
same,ratio of M085 activation current I10 μM/I5 μM,mTRPC6 mutant ^mE671C; ^mE671C (S2 pocket),4.16 ± 0.87
same,Imax (maximal current density),"mTRPC6 mutant ^mE671C; ^mE671C, 100 μM agonist",24.09 ± 4.53 pA/pF
same,agonist-mediated activation after DTNB treatment,"mTRPC6 mutant ^mE671C; mTRPC6^E671C, DTNB 2 mM",completely inhibited
same,agonist current after DTT removal of TNB moiety,"mTRPC6 mutant ^mE671C; mTRPC6^E671C, after DTNB then DTT 10 mM",partially “recovered”
same,ratio of M085 activation current I10 μM/I5 μM,mTRPC6 mutant ^mF490W,1.91 ± 0.12
same,EC50,human TRPC6 (hTRPC6-WT),2.94 ± 0.7 µM
same,EC50,hTRPC6 mutant ^hE672C,50.2 ± 6.65 µM
same,ratio of M085 activation current I10 μM/I5 μM,mTRPC6 mutant ^mR463K,1.54 ± 0.17
same,EC50,hTRPC6 mutant ^hY705W,35.3 ± 6.15 µM
same,EC50,mTRPC6 mutant ^mK697R,14.1 ± 1.95 µM
same,Imax (maximal current density),"mTRPC6 mutant ^mK697R; ^mK697R, 100 μM agonist",25.58 ± 1.86 pA/pF
same,agonist-induced current,mTRPC6 mutant ^mF674A,disappearance
same,agonistic effect,mTRPC6 mutant ^mL684V,loss of agonistic effect
same,agonistic effect,mTRPC6 mutant ^mS685T,loss of agonistic effect
same,EC50,mTRPC6 mutant ^mN701Q,55.7 ± 15.2 µM
same,Imax (maximal current density),"mTRPC6 mutant ^mN701Q; ^mN701Q, 100 μM agonist",2.11 ± 1.04 pA/pF
same,agonist-induced current,mTRPC6 mutant ^mN701A,disappearance
same,ratio of M085 activation current I10 μM/I5 μM,mTRPC6 mutant ^mT487L,1.26 ± 0.22
same,unit current,mTRPC6^W679F,did not record unit currents
same,EC50,mTRPC6 mutant ^mF640W,0.84 ± 0.27 µM
same,unit current,mTRPC6^N701Q,about 1.1 pA
same,EC50,hTRPC6 mutant ^hN702Q,54.5 ± 6.53 µM
same,EC50,hTRPC6 mutant ^hE673D,22.1 ± 5.46 µM
same,EC50,mTRPC6 mutant ^mV709A,6.95 ± 2.13 µM
